The list is not random: actives were taken first. Their share in the collection is about 2.3%.
PLCb3 inh: blocks human PLC-beta3 enzyme activity; Q01970; Purified PLC-beta3, fluorogenic substrate, fluorescence; inhibition, % at 12.2 µM; 370,000 tested, 0.18% active; in the data active means inhibition above about 11%;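 further: 0% = median of compound wells on plate and 100% = full blocker control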
ADAM17 inh: ADAM17 inhibition, QFRET primary screen. 370,000 tested, 0.83% active. inhibition, % at 6.95 µM. AID 720648. P78536. recombinant ADAM17, EDANS/DABCYL FRET peptide cleavage;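 active means inhibition above the mean of compounds lying between control limits plus 3 SD, set per campaign, cut at about 8.5% in these data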;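 further: 0% = DMSO-only wells as the low control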
TbMetRS inhib: Trypanosoma brucei MetRS inhibition; 360,000 tested, 0.4% active; purified T. brucei MetRS, ATP depletion, Kinase-Glo luminescence; inhibition, % at 11.9 µM; AID 624268;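 active means inhibition above a per-plate cutoff of the control wells' mean inhibition plus 3 SD, cut at about 5.5% in these data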;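 further: 0% = DMSO wells median and 100% = median of wells with control inhibitor compound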
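Material: parasite MetRS enzyme / Replication: singlicate, one well per compound / Signal: luminescence of leftover ATP / Schedule: 2 h aminoacylation at 25 °C after 15 min preincubation / Medium: HEPES-MgCl2-KCl buffer plus DTT, spermine, BSA, pyrophosphatase / Doses: 11.9 µM single point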
ADAM10 inh: inhibitors of human ADAM10; inhibition, % at 7 µM; recombinant ADAM10, EDANS/DABCYL FRET peptide cleavage, 3 h; O14672; 370,000 tested, 0.62% active; AID 720582;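 active means inhibition above a per-campaign cutoff equal to the mean of compounds falling between control-based bounds plus 3 SD, cut at about 20% in these data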;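 further: 0% = DMSO wells while the 100% control is not disclosed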
PLC-gamma1 inh: inhibitors of human phospholipase C gamma1; P19174; purified PLC-gamma1, fluorogenic substrate, fluorescence; inhibition, % at 12.2 µM; 370,000 tested, 0.84% active; AID 720700; in the data active means inhibition above about 9.5%
ADAM10 ctr: counter-screen for ADAM17 exosite inhibitors: inhibitors of human ADAM10 | shares compounds with ADAM17 inh | recombinant ADAM10, EDANS/DABCYL FRET peptide cleavage, 3 h | inhibition, % at 6.95 µM | 2,900 tested, 47% active | AID 743256;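 active means mean inhibition over the triplicate runs exceeds the activity threshold set in the earlier primary screen, cut at about 20% in these data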;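 further: 0% = DMSO wells and 100% = marimastat wells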
ADAM17 confirm: confirmation of inhibitors of human ADAM17; recombinant ADAM17, EDANS/DABCYL QFRET peptide cleavage; AID 743257; 2,900 tested, 65% active; shares compounds with ADAM17 inh; inhibition, % at 6.95 µM;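 active means mean inhibition across replicates above the hit cutoff set in the primary screen, cut at about 8.5% in these data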;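 further: 0% = DMSO wells and 100% = marimastat wells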
* hit, by the source's call; . = no result given.

SMILES	PLCb3 inh	ADAM17 inh	TbMetRS inhib	ADAM10 inh	PLC-gamma1 inh	ADAM10 ctr	ADAM17 confirm
CCOC(=O)c1c(NC(=O)Cn2nc(C(F)F)cc2C(F)F)sc(C)c1C	0	9.1*	0	18	3	18	12*
O=C(c1cc(-c2ccccc2)nc2ccccc12)N1CCN(c2ccccc2O)CC1	5	14*	0	13	6	29*	19*
CS(=O)(=O)N1CCC(C(=O)NCc2ccncc2)CC1	2	-4	0	-2	-2	.	.
O=[N+]([O-])c1ccc(S(=O)(=O)c2ccccc2)nc1	0	-2	0	-7	3	.	.
COC(=O)c1cccn(CC(=O)c2ccc(Cl)cc2)c1=O	-2	-2	-1	-3	1	.	.
Cc1ccc([N+](=O)[O-])cc1N(CC(=O)NC1CCCC1)S(C)(=O)=O	3	-2	0	2	1	.	.
COc1ccc(-c2noc(CCC(=O)N3CCN(c4cccc(C)c4C)CC3)n2)cc1	-7	9.3*	0	9	-2	27*	16*
Cc1cccc(NC(=O)CSc2nnc(SCc3ccc(Cl)cc3)s2)c1	-9	8.8*	.	12	-2	15	12*
CCCCCCCCN1CC(Cc2cc3ccccc3c3ccccc23)N(c2ccccc2)c2ccccc2C1=O (stereo unspecified)	-1	-2	0	5	3	.	.
CCCCCC(=O)N1C[C@@H](O)[C@H](n2cc(-c3ccc(F)cc3)nn2)C[C@@H]1c1ccc(C)cc1	1	3	-1	9	2	.	.
O=C1CCCC2=C1C(c1ccc(Br)cc1)c1c([nH]c(=S)[nH]c1=O)N2 (stereo unspecified)	-22	-5	1	-18	-6	.	.
COc1ccc(Cn2nnnc2C(c2cccs2)N2CCN(c3ccccc3)CC2)cc1 (stereo unspecified)	4	0	0	0	2	.	.
C=CCn1c(COc2ccc(C)cc2)nnc1SCC(=O)Nc1ccc(Oc2ccccc2)cc1	-1	5	.	1	-3	.	.
O=C1CCCCC1C(O)(C(=O)c1ccccc1)c1ccccc1 (stereo unspecified)	1	0	0	4	0	.	.
CC(C)c1cccc(-c2csc(C(O)c3cccc(Cl)c3)n2)c1 (stereo unspecified)	6	9.7*	0	12	2	19	13*
CC1CC(C)CN(S(=O)(=O)c2ccc(NC(=O)CN3C(=O)NC(C)(c4ccccc4)C3=O)cc2)C1 (stereo unspecified)	0	10.0*	0	17	4	21*	12*
C(=N\Nc1nc(Nc2ccccc2)nc(N2CCOCC2)n1)/c1c[nH]c2ccccc12	2	9.2*	.	17	4	17	11*
Cc1cccc(OC[C@@H](O)CN2CCC(C(O)(c3ccccc3)c3ccccc3)CC2)c1	2	1	.	-7	2	.	.
O=C(Nc1ccccc1)C1=C[C@@H](c2ccccc2)C[C@@H](OCc2ccc(CO)cc2)O1	4	2	0	6	2	.	.
CCOc1ccc(-c2c(C(=O)N/N=C/C3CC=CCC3)nnn2-c2nonc2N)cc1 (stereo unspecified)	-6	9.6*	0	7	1	4	7
CCOc1ccc(S(=O)(=O)c2ccc(C)cc2)c2c1no[n+]2[O-]	-2	11*	0	7	2	2	5
Cc1cc(C)nc(Nc2nc3ccccc3s2)n1	-4	-5	0	4	-1	.	.
O=C(c1ccc(Cl)cc1)N1CCC(Oc2cccnc2)CC1	4	-3	.	-4	-1	.	.
Cc1cc(SCC(=O)Nc2cccc(S(=O)(=O)NC3=NCCCCC3)c2)c(C)cc1Br	3	11*	2	15	3	28*	18*
O=C(Nc1ccccc1)C1=C[C@@H](C2CCCCC2)C[C@@H](OCc2ccc(CO)cc2)O1	2	8.7*	0	18	5	19	13*
SMILES	PLCb3 inh	ADAM17 inh	TbMetRS inhib	ADAM10 inh	PLC-gamma1 inh	ADAM10 ctr	ADAM17 confirm
CC1(c2nnc(-c3cccc(Cl)c3)o2)CC(c2ccc(Cl)cc2)=NO1 (stereo unspecified)	-3	0	0	5	-1	.	.
C[C@@H]1CC=C[C@H]2[C@H]1C(=O)N(Cc1ccccc1)[C@H]2c1ccc2ccccc2c1	5	9.4*	0	17	5	10	6
COc1ccc(C2=NN(C(=O)CSc3nnc(-c4ccccc4F)o3)C(c3ccco3)C2)cc1 (stereo unspecified)	9	11*	0	5	7	9	6
Cc1cccc2cc(CN(Cc3cccs3)Cc3nnnn3Cc3ccccc3)c(=O)[nH]c12	-5	11*	0	7	3	-9	3
CCOC(=O)C1(Cc2cccc(Cl)c2)CCCN(C(=O)c2ccnn2C)C1 (stereo unspecified)	-3	0	0	5	4	.	.
COC(=O)c1ccc(CN2C(=O)C(C)N(C(=O)c3c(F)cccc3F)c3ccccc32)cc1 (stereo unspecified)	2	11*	0	3	8	19	15*
Cc1cc(NC(=O)/C(C#N)=C/c2ccco2)n(-c2ccccc2)n1	-2	9.0*	0	16	0	20*	11*
CC(C)N1CCCC(C)(C(=O)Nc2cccc(Oc3ccccc3)c2)C1 (stereo unspecified)	-4	0	0	-1	-3	.	.
COc1ccc(C(c2c(C)n(C)n(-c3ccccc3)c2=O)c2c(C)n(C)n(-c3ccccc3)c2=O)cc1OC	-9	0	0	8	1	.	.
CC(C)NC(=O)C1C(c2ccc(C(F)(F)F)cc2)=Nc2ccccc2N1C(=O)c1cc2ccccc2[nH]1 (stereo unspecified)	-64	-29	0	-96	-46	.	.
O=C(COC(=O)c1ccc(S(=O)(=O)N2CCCC2)cc1)Nc1ccccc1	-18	2	0	2	2	.	.
COCCCN1C(=O)[C@H](CC(=O)NCCc2ccccc2OC)[C@]2(C(=O)OC)CCCCC=C12	-2	-2	.	-5	-1	.	.
CN(C)CCC(C(=O)c1ccccc1)c1cccnc1 (stereo unspecified)	-3	-1	0	-16	-2	.	.
CCOC(=O)c1c(NC(=O)C2CCCN(S(=O)(=O)c3ccccc3)C2)sc2c1CCCC2 (stereo unspecified)	2	-5	0	-4	-1	.	.
Cc1c(Cl)cccc1NC(=S)NCCC(c1ccccc1)c1ccccc1	-1	9.2*	0	15	10*	21*	10*
O=[N+]([O-])c1ccc(-c2cnc(SC(c3ccccc3)c3ccccc3)[nH]2)cc1	-34	10.0*	0	17	-27	33*	14*
COc1ccc(N2CCN(S(=O)(=O)c3cccc4nsnc34)CC2)cc1	0	-5	0	-7	-1	.	.

Source: PubChem BioAssay
